The values that follow come from ChEMBL document CHEMBL1150687, “Three new cytotoxic sesterterpenes from a marine sponge Spongia sp” (J Nat Prod, 2003).

Structures are written as SMILES. ≈ marks a conversion by molar mass, not a printed value. Calls of active or inactive are those of the source. No cut-off for these calls is given here.

One assay has as its system KB. In words: Cytotoxicity against human KB cells. The format is functional, cell-based.
The subject of the next assay is HeLa. The assay is described as follows: Cytotoxicity against human HeLa cells. The format is functional, cell-based.
The subject of the next assay is L1210. In words: Cytotoxicity against mouse L1210 cells. The format is functional, cell-based.
A further assay concerns A549. The assay is described as follows: Cytotoxicity against human A549 cells. The format is functional, cell-based.
Assay [1] has as its system CCRF S-180. In words: Antitumor activity against mouse S180 cells xenografted ICR/kwl mouse assessed as increase in mouse life span at 5 mg/kg, ip relative to control. In kind it is functional. The essentials:
(§1)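 Female ICR/kwl mice (7 weeks, 19-21 g), six per group, inoculated ip with 0.1 mL sarcoma-180 suspension (1×10^7 cells/mL in saline). Compound dissolved in a little dimethylacetamide, suspended in 10% Tween 80-saline (1 mg/mL), given ip on days 1, 5 and 9 after inoculation. Survival followed; ILS (%) = (A/B − 1)×100 from weighed median survival days, treated versus untreated controls.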

Assay [2] deals with CCRF S-180. The assay is described as follows: Antitumor activity against mouse S180 cells xenografted ICR/kwl mouse assessed as increase in mouse life span at 10 mg/kg, ip relative to control. In kind it is functional. The essentials: as §1

As for `CO[C@@H]1C[C@H]2[C@]3(C)CC[C@H]4C(C)(C)CCC[C@]4(C)[C@H]3C[C@@H](OC(C)=O)[C@]2(C)C2=C1C(=O)O[C@H]2O`, the IC50 with KB was determined as 15.6 µg/mL (≈ 32.9 µM); in the assay on HeLa it was 5.3 µg/mL (≈ 11.2 µM); with L1210, 2.2 µg/mL (≈ 4.64 µM); in the assay on A549, 5.3 µg/mL (≈ 11.2 µM).

In the case of `CC1(C)CCC[C@]2(C)[C@H]3C[C@@H](O)[C@]4(C)[C@H]5COC(=O)C5=CC[C@H]4[C@]3(C)CC[C@@H]12`, the Activity with CCRF S-180 [1] (route intraperitoneal) stood at 50.3%. Besides, the IC50 in the assay with KB turned out to be 17.1 µg/mL (≈ 44.2 µM); with HeLa, 16.5 µg/mL (≈ 42.7 µM); in the assay on L1210, 1.6 µg/mL (≈ 4.14 µM); in the assay with A549, 16.5 µg/mL (≈ 42.7 µM).

`O=c1[nH]cc(F)c(=O)[nH]1` [FLUOROURACIL]: in the assay with CCRF S-180 [1] (route intraperitoneal), the Activity worked out at 32.9%. The result in the assay on CCRF S-180 [2] was Active.

As to `CC(=O)O[C@@H]1C[C@@H]2[C@@]3(C)CCCC(C)(C)[C@@H]3CC[C@@]2(C)[C@@H]2CC=C3CO[C@@H](O)[C@@H]3[C@@]12C`, the IC50 in the assay with KB amounted to 16.2 µg/mL (≈ 37.6 µM); in the assay on HeLa, 22.5 µg/mL (≈ 52.2 µM); in the assay on L1210, 2.1 µg/mL (≈ 4.88 µM); in the assay with A549, 29.4 µg/mL (≈ 68.3 µM). Moreover, the Activity in the assay on CCRF S-180 [2] (route intraperitoneal) was 28%.

In the case of `CC1(C)CCC[C@]2(C)[C@H]3C[C@@H](O)[C@]4(C)c5cocc5CC[C@H]4[C@]3(C)CC[C@@H]12`, the IC50 in the assay with KB was greater than 50 µg/mL; with HeLa, 19.5 µg/mL (≈ 52.6 µM); with L1210, greater than 50 µg/mL; in the assay with A549 it was greater than 50 µg/mL.

Take `CC1(C)CCC[C@]2(C)[C@H]3C[C@@H](O)[C@]4(C)[C@@H]5C(=CC[C@H]4[C@]3(C)CC[C@@H]12)C(=O)O[C@H]5O`: the outcome in the assay with CCRF S-180 [1] was inactive. Moreover, the IC50 in the assay on KB stood at 14.3 µg/mL (≈ 35.5 µM); with HeLa, 15 µg/mL (≈ 37.3 µM); with L1210 it was 2.3 µg/mL (≈ 5.71 µM); with A549 it was 14.8 µg/mL (≈ 36.8 µM).

With `CC(=O)O[C@@H]1C[C@@H]2[C@@]3(C)CCCC(C)(C)[C@@H]3CC[C@@]2(C)[C@@H]2CC=C3C(=O)O[C@@H](O)[C@@H]3[C@@]12C`, the 50% inhibitory concentration (IC50) in the assay on KB was determined as 18.5 µg/mL (≈ 41.6 µM); with HeLa it was 26 µg/mL (≈ 58.5 µM); with L1210, 13.2 µg/mL (≈ 29.7 µM); in the assay on A549 it was 23.7 µg/mL (≈ 53.3 µM).

Turning to `CO[C@@]12[C@H](COC(N)=O)C3=C(C(=O)C(C)=C(N)C3=O)N1C[C@@H]1N[C@@H]12` [MITOMYCIN], the IC50 in the assay with KB came out at 0.015 µg/mL (≈ 0.0449 µM); in the assay on HeLa, 0.015 µg/mL (≈ 0.0449 µM); with L1210 it was 0.02 µg/mL (≈ 0.0598 µM); in the assay on A549, 0.02 µg/mL (≈ 0.0598 µM).

By IC50 is commonly meant the midpoint of a concentration-inhibition curve.
